According to ChEMBL document CHEMBL4052615, “Discovery of 4-amino-3-arylsulfoquinolines, a novel non-acetylenic chemotype of metabotropic glutamate 5 (mGlu5) receptor negative allosteric modulators” (Eur J Med Chem, 2017):

Target: Metabotropic glutamate receptor 5 (Homo sapiens, UniProt P41594)
Assay: Displacement of [3H]M-MPEP from mGluR5 (unknown origin) at 1 uM measured after 60 mins relative to control
Procedure, shortened: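 Rat cerebrocortical membranes or membranes from A18 cells expressing human mGlu5a, incubated with [³H]M-MPEP and test compound at 1 µM in 50 mM Tris pH 7.6 with 2 mM MgCl₂ and 2 mM CaCl₂, 60 min at 25°C. Non-specific binding was taken with […]. Result is % displacement, run in duplicate or triplicate.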

Chain of Metabotropic glutamate receptor 5 (P41594 21-1212 limits assumed): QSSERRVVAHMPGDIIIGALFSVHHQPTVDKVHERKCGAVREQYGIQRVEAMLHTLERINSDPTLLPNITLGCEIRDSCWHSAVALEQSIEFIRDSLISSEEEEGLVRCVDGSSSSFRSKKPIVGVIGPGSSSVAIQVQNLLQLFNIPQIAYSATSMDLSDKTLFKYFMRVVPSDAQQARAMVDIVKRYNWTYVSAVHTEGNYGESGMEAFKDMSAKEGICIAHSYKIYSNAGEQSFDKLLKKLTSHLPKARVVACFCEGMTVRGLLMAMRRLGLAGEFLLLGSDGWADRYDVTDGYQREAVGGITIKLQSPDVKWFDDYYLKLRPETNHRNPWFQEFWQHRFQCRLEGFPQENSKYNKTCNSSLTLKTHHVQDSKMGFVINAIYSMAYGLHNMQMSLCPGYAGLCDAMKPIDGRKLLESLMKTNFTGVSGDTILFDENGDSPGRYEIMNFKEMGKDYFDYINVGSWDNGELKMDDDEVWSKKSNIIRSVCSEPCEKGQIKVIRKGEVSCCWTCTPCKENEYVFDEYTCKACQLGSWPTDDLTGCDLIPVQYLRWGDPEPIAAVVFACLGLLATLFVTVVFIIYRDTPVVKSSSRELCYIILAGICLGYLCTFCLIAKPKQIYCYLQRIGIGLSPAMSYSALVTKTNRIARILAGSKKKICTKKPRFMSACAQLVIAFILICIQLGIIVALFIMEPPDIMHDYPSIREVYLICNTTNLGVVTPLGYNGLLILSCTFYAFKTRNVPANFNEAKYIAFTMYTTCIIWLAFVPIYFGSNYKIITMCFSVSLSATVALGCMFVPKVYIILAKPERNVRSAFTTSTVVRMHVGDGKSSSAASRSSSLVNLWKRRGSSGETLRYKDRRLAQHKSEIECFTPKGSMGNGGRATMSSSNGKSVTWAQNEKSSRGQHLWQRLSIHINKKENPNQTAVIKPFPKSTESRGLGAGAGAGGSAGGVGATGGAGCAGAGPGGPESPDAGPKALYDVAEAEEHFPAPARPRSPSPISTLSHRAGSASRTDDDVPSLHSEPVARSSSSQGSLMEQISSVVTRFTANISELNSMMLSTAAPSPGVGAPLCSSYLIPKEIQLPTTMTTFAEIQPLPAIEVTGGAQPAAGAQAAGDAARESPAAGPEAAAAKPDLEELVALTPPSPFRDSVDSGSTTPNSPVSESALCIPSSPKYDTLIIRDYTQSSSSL

Row | SMILES | inhibition
1 | COc1ccc2ncc(S(=O)(=O)c3ccc(C)c(Cl)c3)c(N3CCC(C)CC3)c2c1 | 85%
2 | Cc1ccc(S(=O)(=O)c2cnc3ccc(Cl)cc3c2N2CCC(C)CC2)cc1F | 68%
3 | Cc1ccc2ncc(S(=O)(=O)c3cc(Cl)cc(Cl)c3)c(N3CCC(C)CC3)c2c1 | 75%
4 | COc1ccc(S(=O)(=O)c2cnc3ccc(OC)cc3c2N2CCC(C)CC2)cc1 | 41%
5 | Cc1ccc(S(=O)(=O)c2cnc3cc(F)ccc3c2N2CCC(C)CC2)cc1F | 89%
6 | CC1CCN(c2c(S(=O)(=O)c3cccc(Cl)c3)cnc3ccc(F)cc23)CC1 | 92%
7 | Cc1ccc(S(=O)(=O)c2cnc3ccc(F)cc3c2N2CCC(C)CC2)cc1F | 86%
8 | N#Cc1cccc(S(=O)(=O)c2cnc3cc(F)ccc3c2N2CCSCC2)c1 | 80.9%
9 | COc1ccc2ncc(S(=O)(=O)c3ccc(Cl)c(Cl)c3)c(N3CCOCC3)c2c1 | 29%
10 | COc1ccc(S(=O)(=O)c2cnc3ccc(F)cc3c2N2CCC(C)CC2)cc1Cl | 82%
11 | Cc1ccc2ncc(S(=O)(=O)c3cccc(C#N)c3)c(N3CCOCC3)c2c1 | 58%
12 | Cc1ccc2ncc(S(=O)(=O)c3ccccc3)c(N3CCC(C)CC3)c2c1 | 67%
13 | CC1CCN(c2c(S(=O)(=O)c3ccc(Cl)c(Cl)c3)cnc3cc(F)ccc23)CC1 | 94%
14 | COCC1CCN(c2c(S(=O)(=O)c3cccc(C#N)c3)cnc3cc(F)ccc23)CC1 | 91%
15 | COc1ccc(S(=O)(=O)c2cnc3ccc(F)cc3c2N2CCC(C)CC2)cc1 | 85%
16 | COc1ccc2ncc(S(=O)(=O)c3ccc(Cl)cc3)c(N3CCC(C)CC3)c2c1 | 91%
17 | CC1CCN(c2c(S(=O)(=O)c3cc(F)cc(F)c3)cnc3ccc(Cl)cc23)CC1 | 93%
18 | CC1CCN(c2c(S(=O)(=O)c3cc(F)cc(F)c3)cnc3cc(F)ccc23)CC1 | 77 to 77.2%
19 | COc1ccc2ncc(S(=O)(=O)c3cccc(Cl)c3)c(N3CCC(C)CC3)c2c1 | -3%
20 | O=S(=O)(c1ccccc1)c1cnc2ccccc2c1Nc1ccccc1 | 3.6%
21 | Cc1cc(C)cc(S(=O)(=O)c2cnc3ccc(C)cc3c2N2CCC(C)CC2)c1 | 80%
22 | COc1ccc(S(=O)(=O)c2cnc3cc(Cl)ccc3c2N2CCC(C)CC2)cc1Cl | 93%
23 | COc1ccc2ncc(S(=O)(=O)c3ccc(OC)c(Cl)c3)c(N3CCC(C)CC3)c2c1 | 21%
24 | COc1ccc2ncc(S(=O)(=O)c3cc(F)cc(F)c3)c(N3CCC(C)CC3)c2c1 | 30%
25 | CCOC(=O)C1CCN(c2c(S(=O)(=O)c3ccccc3)cnc3ccccc23)CC1 | 33%
26 | CC1CCN(c2c(S(=O)(=O)c3ccc(C#N)cc3)cnc3ccc(F)cc23)CC1 | 75%

Row | SMILES | inhibition
27 | Cc1ccc(S(=O)(=O)c2cnc3ccc(F)cc3c2N2CCC(C)CC2)cc1Cl | 91%
28 | COc1ccc2ncc(S(=O)(=O)c3cc(C)cc(C)c3)c(N3CCOCC3)c2c1 | 11%
29 | CC1CCN(c2c(S(=O)(=O)c3ccc(Cl)c(Cl)c3)cnc3cc(Cl)ccc23)CC1 | 89%
30 | O=S(=O)(c1cc(Cl)cc(Cl)c1)c1cnc2c(F)cccc2c1N1CCOCC1 | 77%
31 | NC(=O)C1CCN(c2c(S(=O)(=O)c3ccccc3)cnc3ccccc23)CC1 | 24.8%
32 | COc1cccc(S(=O)(=O)c2cnc3cc(F)ccc3c2N2CCC(C)CC2)c1 | 90%
33 | COc1ccc2ncc(S(=O)(=O)c3cc(Cl)cc(Cl)c3)c(N3CCOCC3)c2c1 | 23%
34 | COc1ccc2ncc(S(=O)(=O)c3ccc(OC)c(Cl)c3)c(N3CCOCC3)c2c1 | 9%
35 | Cc1cc(C)cc(S(=O)(=O)c2cnc3cc(F)ccc3c2N2CCC(C)CC2)c1 | 80%
36 | CC1CCN(c2c(S(=O)(=O)c3cccc(C#N)c3)cnc3ccc(F)cc23)CC1 | 93%
37 | Cc1cc(C)cc(S(=O)(=O)c2cnc3ccc(Cl)cc3c2N2CCC(C)CC2)c1 | 49%
38 | COc1ccc(S(=O)(=O)c2cnc3cc(Cl)ccc3c2N2CCC(C)CC2)cc1OC | 93%
39 | COc1ccc(S(=O)(=O)c2cnc3ccc(C)cc3c2N2CCC(C)CC2)cc1 | 62%
40 | O=S(=O)(c1ccccc1)c1cnc2ccccc2c1N1CCCC1 | 7.1%
41 | CC1CCN(c2c(S(=O)(=O)c3ccc(F)c(F)c3)cnc3ccc(Cl)cc23)CC1 | 72%
42 | COc1ccc(S(=O)(=O)c2cnc3ccc(C)cc3c2N2CCC(C)CC2)cc1Cl | 93%
43 | Cc1ccc(S(=O)(=O)c2cnc3cc(F)ccc3c2N2CCC(C)CC2)cc1Cl | 93%
44 | CC1CCN(c2c(S(=O)(=O)c3cc(Cl)cc(Cl)c3)cnc3ccc(Cl)cc23)CC1 | 88%
45 | Cc1ccc(S(=O)(=O)c2cnc3ccc(F)cc3c2N2CCC(C)CC2)cc1C | 92%
46 | COc1ccc2ncc(S(=O)(=O)c3ccc(OC)c(OC)c3)c(N3CCC(C)CC3)c2c1 | -3%
47 | CC1CCN(c2c(S(=O)(=O)c3cc(F)cc(F)c3)cnc3c(F)cccc23)CC1 | 9%
48 | Cc1ccc(S(=O)(=O)c2cnc3ccc(Cl)cc3c2N2CCC(C)CC2)cc1Cl | 81%
49 | Cc1ccc(S(=O)(=O)c2cnc3cc(Cl)ccc3c2N2CCC(C)CC2)cc1C | 86%
50 | CC1CCN(c2c(S(=O)(=O)c3cc(Cl)cc(Cl)c3)cnc3cc(Cl)ccc23)CC1 | 93%
51 | COc1ccc2ncc(S(=O)(=O)c3ccccc3)c(N3CCC(C)CC3)c2c1 | 64%

The next lines start with the values.

Row | inhibition | SMILES
52 | 83% | O=S(=O)(c1ccc(F)c(Cl)c1)c1cnc2c(F)cccc2c1N1CCOCC1
53 | 4 to 4.1% | O=S(=O)(c1cccc(F)c1)c1cnc2cc(F)ccc2c1N1CCOCC1
54 | 33% | Cc1ccc(S(=O)(=O)c2cnc3cc(F)ccc3c2N2CCOCC2)cc1
55 | 89% | CC1CCN(c2c(S(=O)(=O)c3ccc(F)cc3)cnc3ccc(Cl)cc23)CC1
56 | 34% | O=S(=O)(c1ccc(F)cc1)c1cnc2c(F)cccc2c1N1CCOCC1
57 | 51% | Cc1ccc(S(=O)(=O)c2cnc3cc(F)ccc3c2N2CCOCC2)cc1F
58 | 4% | N#Cc1ccc(S(=O)(=O)c2cnc3cc(F)ccc3c2N2CCOCC2)cc1
59 | 83% | O=S(=O)(c1ccc(F)c(Cl)c1)c1cnc2cc(Cl)ccc2c1N1CCOCC1
60 | 24% | O=S(=O)(c1cccc(Cl)c1)c1cnc2ccc(Cl)cc2c1N1CCOCC1
61 | 2% | N#Cc1ccc(S(=O)(=O)c2cnc3cc(Cl)ccc3c2N2CCOCC2)cc1
62 | 58% | O=S(=O)(c1ccc(F)c(Cl)c1)c1cnc2ccc(F)cc2c1N1CCOCC1
63 | 17% | O=S(=O)(c1cc(Cl)cc(Cl)c1)c1cnc2ccc(F)cc2c1N1CCOCC1
64 | 76.1% | COCC1CCN(c2c(S(=O)(=O)c3ccc(F)cc3)cnc3cc(F)ccc23)CC1
65 | 70% | CC1CCN(c2c(S(=O)(=O)c3ccc(C#N)cc3)cnc3cc(Cl)ccc23)CC1
66 | 4% | COc1ccc2ncc(S(=O)(=O)c3ccc(C)c(F)c3)c(N3CCOCC3)c2c1
67 | 4% | N#Cc1ccc(S(=O)(=O)c2cnc3ccc(Cl)cc3c2N2CCOCC2)cc1
68 | 57% | O=S(=O)(c1ccc(F)c(F)c1)c1cnc2c(F)cccc2c1N1CCOCC1
69 | 81% | O=S(=O)(c1cccc(Cl)c1)c1cnc2cc(Cl)ccc2c1N1CCOCC1
70 | -3% | COc1ccc2ncc(S(=O)(=O)c3cccc(F)c3)c(N3CCOCC3)c2c1
71 | 4% | O=S(=O)(c1ccccc1)c1cnc2c(F)cccc2c1N1CCOCC1
72 | 2% | COc1ccc2ncc(S(=O)(=O)c3ccc(C#N)cc3)c(N3CCOCC3)c2c1
73 | 62% | COc1ccc(S(=O)(=O)c2cnc3cc(Cl)ccc3c2N2CCOCC2)cc1Cl
74 | 0% | O=S(=O)(c1cccc(F)c1)c1cnc2ccc(F)cc2c1N1CCOCC1
75 | 76% | Cc1ccc2ncc(S(=O)(=O)c3ccc(Cl)c(Cl)c3)c(N3CCOCC3)c2c1

Row | inhibition | SMILES
76 | 5% | O=S(=O)(c1ccccc1)c1cnc2cc(Cl)ccc2c1N1CCOCC1
77 | 12% | COc1ccc2ncc(S(=O)(=O)c3cccc(Cl)c3)c(N3CCOCC3)c2c1
78 | 86% | O=S(=O)(c1ccc(Cl)c(Cl)c1)c1cnc2cc(F)ccc2c1N1CCOCC1
79 | 23% | Cc1ccc(S(=O)(=O)c2cnc3c(F)cccc3c2N2CCOCC2)cc1
80 | 49% | O=S(=O)(c1ccc(F)c(F)c1)c1cnc2cc(Cl)ccc2c1N1CCOCC1
81 | 81% | O=S(=O)(c1ccccc1)c1cnc2ccc(F)cc2c1N1CCOCC1
82 | 3% | O=S(=O)(c1cc(F)cc(F)c1)c1cnc2ccc(F)cc2c1N1CCOCC1
83 | 66% | Cc1ccc(S(=O)(=O)c2cnc3ccc(C)cc3c2N2CCOCC2)cc1
84 | 74% | Cc1ccc(S(=O)(=O)c2cnc3cc(F)ccc3c2N2CCOCC2)cc1C
85 | 83% | CC1CCN(c2c(S(=O)(=O)c3ccc(C#N)cc3)cnc3cc(F)ccc23)CC1
86 | 91% | CC1CCN(c2c(S(=O)(=O)c3ccc(Cl)cc3)cnc3cc(Cl)ccc23)CC1
87 | 56% | O=S(=O)(c1ccc(F)c(F)c1)c1cnc2cc(F)ccc2c1N1CCOCC1
88 | 18% | COc1ccc(S(=O)(=O)c2cnc3ccc(F)cc3c2N2CCOCC2)cc1
89 | 90% | Cc1ccc2ncc(S(=O)(=O)c3ccc(F)cc3)c(N3CCC(C)CC3)c2c1
90 | 7% | COc1ccc2ncc(S(=O)(=O)c3ccc(F)cc3)c(N3CCOCC3)c2c1
91 | 26% | COc1ccc(S(=O)(=O)c2cnc3ccc(F)cc3c2N2CCOCC2)cc1Cl
92 | 80% | CC1CCN(c2c(S(=O)(=O)c3ccc(Cl)cc3)cnc3ccc(F)cc23)CC1
93 | 85% | Cc1ccc(S(=O)(=O)c2cnc3cc(Cl)ccc3c2N2CCC(C)CC2)cc1F
94 | 41% | COc1cccc(S(=O)(=O)c2cnc3ccc(F)cc3c2N2CCOCC2)c1
95 | 52% | O=S(=O)(c1ccc(Cl)cc1)c1cnc2c(F)cccc2c1N1CCOCC1
96 | 14% | O=S(=O)(c1ccc(F)cc1)c1cnc2cc(Cl)ccc2c1N1CCOCC1
97 | 40% | O=S(=O)(c1cccc(Cl)c1)c1cnc2ccc(F)cc2c1N1CCOCC1
98 | 68% | O=S(=O)(c1ccc(Cl)c(Cl)c1)c1cnc2ccc(F)cc2c1N1CCOCC1
